Data published in ChEMBL document CHEMBL4823332, “Discovery and Development of Cyclic Peptide Inhibitors of CIB1” (ACS Med Chem Lett, 2021).
Active and inactive are the calls of the source. The rule behind the calls is not given here. Starred links: 1 amine or outer side, 2 acyl side, 3 side chain; linkers in the order of their positions; H or OH if unused. Positions of bridges follow the written chain, without caps; N, C: chain ends. Non-standard residues stand in square brackets, D forms with d. Residues, ends and D or L forms follow the SMILES beside them. ξ: configuration not given here. *: point of attachment. NMeW = CN[C@@H](Cc1c[nH]c2ccccc12)C(=O)O; NH(CH2CH2O)2(CH2)6Cl = ClCCCCCCOCCOCCN*; Ala(2-furyl) = N[C@@H](Cc1ccco1)C(=O)O; NMeY = CN[C@@H](Cc1ccc(O)cc1)C(=O)O; Suc = O=C(CCC(=O)[*:2])[*:1]; hLeu = CC(C)CC[C@H](N)C(=O)O; ξhLeu = CC(C)CCC(N)C(=O)O; NMeA = CN[C@@H](C)C(=O)O; Nle = CCCC[C@H](N)C(=O)O

How the values were obtained:
[1] = biological target: T1, Calcium and integrin-binding protein 1 (Homo sapiens, UniProt Q99828); assay: Displacement of Alexa Fluor 647 labelled UNC10245092 peptide from CIB1 (unknown origin) preincubated for 20 mins followed by Alexa-CIB1 phage peptide addition and measured after 20 to 30 mins by TR-FRET assay
T1 sequence (Q99828 whole entry): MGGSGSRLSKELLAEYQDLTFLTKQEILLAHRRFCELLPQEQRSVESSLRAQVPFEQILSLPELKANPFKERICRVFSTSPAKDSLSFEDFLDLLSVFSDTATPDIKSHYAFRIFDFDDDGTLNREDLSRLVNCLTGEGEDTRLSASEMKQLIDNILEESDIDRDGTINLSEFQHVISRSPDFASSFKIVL

[2] = Cytotoxicity against human MDA-MB-231 cells assessed as cell death at 30 uM incubated for 24 hrs by trypan blue assay; type: cell-based; conditions: mda-mb-231, 24 h
[3] = Stability in human MDA-MB-468 cell lysates assessed as compound remaining at 150 uM after 24 hrs by LCMS method; type: ADME, subcellular; conditions: read-out: Stabilty
How it was run: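 Peptides were incubated in MDA-MB-468 cell lysates at 37 °C.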

[4] = tested on: MDA-MB-468; assay: Cytotoxicity against human MDA-MB-468 cells assessed as cell death at 30 uM incubated for 24 hrs by trypan blue assay; type: functional
[5] = biological target: T2, Calcium and integrin-binding protein 1 (Homo sapiens) (UniProt Q99828); assay: Inhibition of CIB1 in human MDA-MB-468 cells assessed as reduction in CIB1 level after 6 hrs by Western blotting analysis; type: cell-based
T2 sequence (whole entry): T1 sequence (Q99828 whole entry)
How it was run: (§1)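 Cells were treated with peptide for 6 h and for 24 h alongside a DMSO vehicle control. Lysates were then immunoblotted for phospho-AKT, phospho-ERK and CIB1, and the levels were compared with the DMSO-treated cells.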

[6] = biological target: T2, Calcium and integrin-binding protein 1 (Homo sapiens); assay: Inhibition of CIB1 in human MDA-MB-231 cells assessed as reduction in AKT activity after 6 to 24 hrs by Western blotting analysis; type: cell-based; conditions: time 6-24 hrs; how it was run: as §1
[7] = biological target: T2, Calcium and integrin-binding protein 1 (Homo sapiens); assay: Inhibition of CIB1 in human MDA-MB-468 cells assessed as reduction in AKT activity after 6 to 24 hrs by Western blotting analysis; type: cell-based; conditions: time 6-24 hrs; how it was run: as §1
[8] = biological target: T1, Calcium and integrin-binding protein 1; assay: Binding affinity to full length CIB1 (unknown origin) at 300 uM by isothermal titration calorimetry
[9] = biological target: T2, Calcium and integrin-binding protein 1 (Homo sapiens); assay: Inhibition of CIB1 in human MDA-MB-468 cells assessed as reduction in ERK activity after 6 to 24 hrs by Western blotting analysis; type: cell-based; conditions: time 6-24 hrs; how it was run: as §1
[10] = biological target: T2, Calcium and integrin-binding protein 1 (Homo sapiens); assay: Inhibition of CIB1 in human MDA-MB-231 cells assessed as reduction in ERK activity after 6 to 24 hrs by Western blotting analysis; type: cell-based; conditions: time 6-24 hrs; how it was run: as §1
[11] = biological target: T2, Calcium and integrin-binding protein 1 (Homo sapiens); assay: Inhibition of CIB1 in human MDA-MB-231 cells assessed as reduction in CIB1 level after 6 hrs by Western blotting analysis; type: cell-based; how it was run: as §1
[12] = biological target: T2, Calcium and integrin-binding protein 1 (Homo sapiens); assay: Inhibition of CIB1 in human MDA-MB-468 cells assessed as reduction in pERK level after 6 to 24 hrs by Western blotting analysis; type: cell-based; conditions: time 6-24 hrs; how it was run: as §1
[13] = biological target: T2, Calcium and integrin-binding protein 1 (Homo sapiens); assay: Inhibition of CIB1 in human MDA-MB-231 cells assessed as reduction in pERK level after 6 to 24 hrs by Western blotting analysis; type: cell-based; conditions: time 6-24 hrs; how it was run: as §1
[14] = biological target: T2, Calcium and integrin-binding protein 1 (Homo sapiens); assay: Inhibition of CIB1 in human MDA-MB-231 cells assessed as reduction in pAKT level after 6 to 24 hrs by Western blotting analysis; type: cell-based; conditions: time 6-24 hrs; how it was run: as §1
[15] = biological target: T2, Calcium and integrin-binding protein 1 (Homo sapiens); assay: Inhibition of CIB1 in human MDA-MB-468 cells assessed as reduction in pAKT level after 6 to 24 hrs by Western blotting analysis; type: cell-based; conditions: time 6-24 hrs; how it was run: as §1

Molecule	IC50 [1]	Activity [2]	remaining at 24 h, 150 µM [3]	Activity [4]	also measured
CC[C@H](C)[C@@H]1NC(=O)[C@H](CC(C)C)NC(=O)[C@H](Cc2c[nH]c3ccccc23)NC(=O)[C@H](Cc2ccc(O)cc2)NC(=O)[C@@H]2CCCN2C(=O)[C@H](CCC(N)=O)NC(=O)[C@H](C)NC(=O)[C@H](Cc2ccc(O)cc2)NC(=O)CSC[C@@H](C(N)=O)NC(=O)[C@H](Cc2c[nH]c3ccccc23)NC(=O)[C@H](CC(N)=O)NC1=O ({CH2CO}-YAQPYWLINWC-NH2; thioether N-11)	9 nM	1.5%	21.9%	2.7%	–
CC[C@H](C)[C@@H]1NC(=O)[C@H](CC(C)C)NC(=O)[C@H](Cc2c[nH]c3ccccc23)NC(=O)[C@H](Cc2ccc(O)cc2)NC(=O)[C@@H]2CCCN2C(=O)[C@H](CCC(N)=O)NC(=O)[C@H](CCCCN)NC(=O)[C@H](Cc2ccc(O)cc2)NC(=O)CSC[C@@H](C(N)=O)NC(=O)[C@H](Cc2c[nH]c3ccccc23)NC(=O)[C@H](CC(N)=O)NC1=O ({CH2CO}-YKQPYWLINWC-NH2; thioether N-11)	12 nM	2%	48.6%	2.7%	inhibition [5]: inactive; inhibition [6]: inactive; inhibition [7]: inactive; Kd [8]: 6 nM; inhibition [9]: inactive; inhibition [10]: inactive; inhibition [11]: inactive
CC[C@H](C)[C@@H]1NC(=O)[C@H](CC(C)C)NC(=O)[C@H](Cc2c[nH]c3ccccc23)N(C)C(=O)[C@H](Cc2ccc(O)cc2)NC(=O)[C@@H]2CCCN2C(=O)C(CCC(C)C)NC(=O)[C@H](C)N(C)C(=O)[C@H](Cc2ccc(O)cc2)NC(=O)CSC[C@@H](C(N)=O)NC(=O)[C@H](Cc2c[nH]c3ccccc23)NC(=O)[C@H](CC(N)=O)NC1=O (stereo partly specified) ({CH2CO}-Y[NMeA][ξhLeu]PY[NMeW]LINWC-NH2; thioether N-11)	190 nM	–	–	–	–
CCCC[C@@H]1NC(=O)[C@H](Cc2ccc(O)cc2)NC(=O)CSC[C@@H](C(N)=O)NC(=O)[C@H](Cc2c[nH]c3ccccc23)NC(=O)[C@H](CC(C)C)NC(=O)[C@H]([C@@H](C)CC)NC(=O)[C@H](CC(C)C)NC(=O)[C@H](Cc2c[nH]c3ccccc23)NC(=O)[C@H](Cc2ccc(O)cc2)NC(=O)[C@@H]2CCCN2C(=O)[C@H](CCC(N)=O)NC1=O ({CH2CO}-Y[Nle]QPYWLILWC-NH2; thioether N-11)	59 nM	1.1%	62.2%	3.4%	–
CCCC[C@@H]1NC(=O)[C@H](Cc2ccc(O)cc2)NC(=O)CSC[C@@H](C(N)=O)NC(=O)[C@H](Cc2c[nH]c3ccccc23)NC(=O)[C@H](Cc2ccco2)NC(=O)[C@H]([C@@H](C)CC)NC(=O)[C@H](CC(C)C)NC(=O)[C@H](Cc2c[nH]c3ccccc23)NC(=O)[C@H](Cc2ccc(O)cc2)NC(=O)[C@@H]2CCCN2C(=O)[C@H](CCC(C)C)NC1=O ({CH2CO}-Y[Nle][hLeu]PYWLI[Ala(2-furyl)]WC-NH2; thioether N-11)	1500 nM	–	–	–	–
CC[C@H](C)[C@@H]1NC(=O)[C@H](CC(C)C)NC(=O)[C@H](Cc2c[nH]c3ccccc23)NC(=O)[C@H](Cc2ccc(O)cc2)N(C)C(=O)[C@@H]2CCCN2C(=O)[C@H](CCC(C)C)NC(=O)[C@H](C)NC(=O)[C@H](Cc2ccc(O)cc2)N(C)C(=O)CSC[C@@H](C(N)=O)NC(=O)[C@H](Cc2c[nH]c3ccccc23)NC(=O)[C@H](CC(N)=O)NC1=O ({CH2CO}-[NMeY]A[hLeu]P[NMeY]WLINWC-NH2; thioether N-11)	1800 nM	–	–	–	–
CSCC[C@H](NC(=O)[C@H](C)NC(=O)CNC(=O)[C@H](Cc1ccc(O)cc1)NC(=O)[C@H](Cc1c[nH]c2ccccc12)NC(=O)[C@H](Cc1ccccc1)NC(=O)[C@H](CO)NC(=O)CNC(=O)CNC(=O)[C@H](CC(=O)O)NC(=O)[C@H](CCC(=O)O)NC(=O)CCC(=O)NCCOCCOCCCCCCCl)C(=O)N[C@@H](CCCCN)C(=O)N[C@@H](C)C(=O)N[C@@H](CC(C)C)C(=O)N[C@@H](Cc1ccc(O)cc1)C(=O)NCC(N)=O ({NH(CH2CH2O)2(CH2)6Cl-Suc}-EDGGSFWYGAMKALYG-NH2)	46 nM	9.5%	–	1.7%	Kd [8]: 29.4 nM
CSCC[C@H](NC(=O)[C@H](C)NC(=O)CNC(=O)[C@H](Cc1ccc(O)cc1)NC(=O)[C@H](C)NC(=O)[C@H](Cc1ccccc1)NC(=O)[C@H](CO)NC(=O)CNC(=O)CNC(=O)[C@H](CC(=O)O)NC(=O)[C@H](CCC(=O)O)NC(=O)[C@H](CCC(N)=O)NC(=O)[C@@H]1CCCN1C(=O)[C@H](CCCNC(=N)N)NC(=O)[C@H](CCCNC(=N)N)NC(=O)[C@H](CCCNC(=N)N)NC(=O)[C@H](CCC(N)=O)NC(=O)[C@H](CCCNC(=N)N)NC(=O)[C@H](CCCNC(=N)N)NC(=O)[C@H](CCCCN)NC(=O)[C@H](CCCCN)NC(=O)[C@H](CCCNC(=N)N)NC(=O)CNC(=O)CCC(=O)NCCOCCOCCCCCCCl)C(=O)N[C@@H](CCCCN)C(=O)N[C@@H](C)C(=O)N[C@@H](CC(C)C)C(=O)N[C@@H](C)C(=O)NCC(N)=O ({NH(CH2CH2O)2(CH2)6Cl-Suc}-GRKKRRQRRRPQEDGGSFAYGAMKALAG-NH2)	> 10000 nM	1.9%	0%	1.1%	–
CSCC[C@H](NC(=O)[C@H](C)NC(=O)CNC(=O)[C@H](Cc1ccc(O)cc1)NC(=O)[C@H](Cc1c[nH]c2ccccc12)NC(=O)[C@H](Cc1ccccc1)NC(=O)[C@H](CO)NC(=O)CNC(=O)CNC(=O)[C@H](CC(=O)O)NC(=O)[C@H](CCC(=O)O)NC(=O)[C@H](CCC(N)=O)NC(=O)[C@@H]1CCCN1C(=O)[C@H](CCCNC(=N)N)NC(=O)[C@H](CCCNC(=N)N)NC(=O)[C@H](CCCNC(=N)N)NC(=O)[C@H](CCC(N)=O)NC(=O)[C@H](CCCNC(=N)N)NC(=O)[C@H](CCCNC(=N)N)NC(=O)[C@H](CCCCN)NC(=O)[C@H](CCCCN)NC(=O)[C@H](CCCNC(=N)N)NC(=O)CNC(=O)CCC(=O)NCCOCCOCCCCCCCl)C(=O)N[C@@H](CCCCN)C(=O)N[C@@H](C)C(=O)N[C@@H](CC(C)C)C(=O)N[C@@H](Cc1ccc(O)cc1)C(=O)NCC(N)=O ({NH(CH2CH2O)2(CH2)6Cl-Suc}-GRKKRRQRRRPQEDGGSFWYGAMKALYG-NH2)	150 nM	9.6%	0%	57.1%	inhibition [5]: Active; inhibition [12]: Active; inhibition [13]: Active; inhibition [14]: Active; inhibition [15]: Active; inhibition [11]: Active
Ac-YKQPYWLINWA-NH2	> 10000 nM	–	–	–	–
